Reference: ChEMBL document CHEMBL1144224, “Molecular design to enhance the penetration into the retina via ocular instillation” (Bioorg Med Chem Lett, 2008)

Columns and labels:
[1] = AUC (0 to 4 hrs) in Japanese white rabbit aqueous humor after ocular instillation of 1% suspension; type: ADME, Oryctolagus cuniculus; set-up: time < 4 hr; conditions: topical or ocular
Outline: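 Rabbit eyes given topical drops of 1% suspension or solution. Aqueous humor drug levels measured over 0–4 h, with n = 3-4 eyes per time point. AUC0–4h is calculated from the mean level-time curve.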

[2] = AUC (0 to 4 hrs) in Japanese white rabbit retina after ocular instillation of 1% suspension; type: ADME, tissue-based, Oryctolagus cuniculus; set-up: time < 4 hr; conditions: topical or ocular
Outline: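 Rabbit eyes given topical drops of 1% suspension or solution. Retinal drug levels measured over 0–4 h, with n = 3-4 eyes per time point. AUC0–4h is calculated from the mean level-time curve.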

[3] = Octanol-water partition coefficient, log P of the compound; type: physicochemical
Outline: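 Log P measured as the partition coefficient between n-octanol and water.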

[4] = Plasma AUC (0 to 4 hrs) in cynomolgus monkey at 10 mg/kg, po; type: ADME, organism-based, Macaca fascicularis; set-up: time < 4 hr, dose 10 mg/kg, route oral
Outline: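 Cynomolgus monkeys dosed orally at 10 mg/kg as a 0.2% suspension or solution in 0.5% carboxymethyl cellulose. Plasma drug levels followed over 0–4 h (n = 3-6), and AUC0–4h is derived from the plasma level-time curve.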

[5] = Drug concentration in rat retina at 10 mg/kg, po after 4 hrs; type: ADME, organism-based; set-up: dose 10 mg/kg, route oral; conditions: read-out: Drug uptake
[6] = Drug concentration in rat retina at 10 mg/kg, po at Tmax time; type: ADME, organism-based; set-up: dose 10 mg/kg, route oral; conditions: in vivo, read-out: Drug uptake

SMILES | AUC(0-t) at 4 h [1] [µM·h] | AUC(0-t) at 4 h [2] [µM·h] | logP [3] | AUC(0-t) at 4 h [4] [µM·h] | concentration at 4 h [5] [nM] | concentration [6] [nM]
COCCOCCOCCOCCOCCOC(=O)N[C@@H](CC(C)C)C(=O)N[C@@H](Cc1ccccc1)C(=O)C(=O)NC1CC1 | 1.96 | 2.99 | 0.72 |  |  | 
COCCOCCOCCOCCOC(=O)N[C@@H](CC(C)C)C(=O)N[C@@H](Cc1ccccc1)C(=O)C(=O)NC1CC1 | 5.89 | 7.12 | 0.7 | 1.61 |  | 
COCCOCCOC(=O)N[C@@H](CC(C)C)C(=O)N[C@@H](Cc1ccccc1)C(=O)C(=O)NC1CC1 | 1.55 | 2.37 | 0.91 | 2.43 | 200 | 400
COCCOC(=O)N[C@@H](CC(C)C)C(=O)N[C@@H](Cc1ccccc1)C(=O)C(=O)NC1CC1 | 1.9 | 1.32 | 1 | 1.88 |  | 
COCCOCCOCCOC(=O)N[C@@H](CC(C)C)C(=O)N[C@@H](Cc1ccccc1)C(=O)C(=O)NC1CC1 | 7.88 | 13.1 | 0.93 | 1.6 |  | 
